Assay results published in ChEMBL document CHEMBL2407023, “trans-Resveratrol in Gnetum gnemon protects against oxidative-stress-induced endothelial senescence” (J Nat Prod, 2013).
Activity calls are given as the source filed them.

Legend:
[1] = biological target: T1, NAD-dependent protein deacetylase sirtuin-1 (Homo sapiens) (UniProt Q96EB6); assay: Induction of SIRT1-mediated NRF-1 expression in H2O2-induced HUVEC pretreated for 1 day followed by compound washout and H2O2-treatment measured after 10 days by RT-PCR analysis; assay type: cell-based
T1 sequence (whole entry): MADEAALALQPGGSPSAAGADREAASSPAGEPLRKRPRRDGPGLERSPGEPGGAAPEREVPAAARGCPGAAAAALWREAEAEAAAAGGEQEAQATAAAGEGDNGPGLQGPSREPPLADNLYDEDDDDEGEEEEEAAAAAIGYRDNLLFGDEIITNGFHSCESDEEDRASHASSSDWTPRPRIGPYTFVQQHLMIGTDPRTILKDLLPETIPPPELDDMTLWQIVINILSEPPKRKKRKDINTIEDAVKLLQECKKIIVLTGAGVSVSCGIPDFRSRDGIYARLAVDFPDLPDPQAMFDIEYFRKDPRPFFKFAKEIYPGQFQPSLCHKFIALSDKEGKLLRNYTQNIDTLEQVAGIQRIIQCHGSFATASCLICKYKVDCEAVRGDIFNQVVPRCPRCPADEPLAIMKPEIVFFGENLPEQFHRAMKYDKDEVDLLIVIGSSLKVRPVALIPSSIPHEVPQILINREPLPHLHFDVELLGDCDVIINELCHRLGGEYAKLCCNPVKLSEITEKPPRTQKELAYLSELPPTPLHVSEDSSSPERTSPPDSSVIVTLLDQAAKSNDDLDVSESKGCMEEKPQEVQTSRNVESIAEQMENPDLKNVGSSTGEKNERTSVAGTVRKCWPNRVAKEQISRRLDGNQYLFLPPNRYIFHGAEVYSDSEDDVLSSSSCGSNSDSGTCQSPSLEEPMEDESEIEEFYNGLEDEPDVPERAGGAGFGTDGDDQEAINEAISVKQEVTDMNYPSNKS
Procedure, shortened: (§1)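 HUVEC were treated with compound at 100 μmol/L and H2O2 as in the senescence protocol. Total RNA was DNase-treated, then reverse transcribed with random hexamers and oligo d(T). mRNA was quantified by SYBR green real-time PCR relative to β-actin. Primer quality was checked by dissociation curves, standard-curve slopes and no-RT reactions.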

HUVEC [2] = assay: Effect on p53 expression in H2O2-induced HUVEC pretreated for 1 day followed by compound washout and H2O2-treatment measured after 10 days by immunoblotting analysis; assay type: functional, cell-based; conditions: Homo sapiens
Procedure, shortened: (§2)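 HUVEC at PDL 10−11 were pretreated 1 day with compound at 100 μmol/L in EGM-2 (vehicle 0.05% DMSO). Cells were washed and exposed to 100 μmol/L H2O2 for 1 h. They were then reseeded and cultured 10 days with compound. Lysates were made in Tris/NP40/SDS buffer with protease and phosphatase inhibitors and immunoblotted. β-actin was the loading reference, with ECL detection.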

HUVEC [3] = assay: Effect on SIRT1 expression in H2O2-induced HUVEC pretreated for 1 day followed by compound washout and H2O2-treatment measured after 10 days by immunoblotting analysis; assay type: functional, cell-based; conditions: Homo sapiens; procedure, shortened: as §2
HUVEC [4] = assay: Effect on eNOS expression in H2O2-induced HUVEC pretreated for 1 day followed by compound washout and H2O2-treatment measured after 10 days by immunoblotting analysis; assay type: functional, cell-based; conditions: Homo sapiens; procedure, shortened: as §2
HUVEC [5] = assay: Inhibition of H2O2-induced HUVEC senescence assessed as change in cellular morphology pretreated for 1 day followed by compound washout and H2O2-treatment measured after 10 days by hematoxylin staining-based assay; assay type: functional, cell-based; conditions: Homo sapiens
Procedure, shortened: (§3)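 HUVEC at PDL 10−11 were grown to 80% confluence and pretreated 1 day with compound at 100 μmol/L (vehicle 0.05% DMSO). After washing, they received 100 μmol/L H2O2 for 1 h and were reseeded at 1 × 10^6 per dish. Culture continued 10 days with compound. Fixed cells were scored for SA-βgal-positive proportion, with hematoxylin counterstain for morphology; n = 3.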

HUVEC [6] = assay: Induction of mitochondrial biogenesis in H2O2-induced HUVEC at 100 umol/L pretreated for 1 day followed by compound washout and H2O2-treatment measured after 10 days by MitoTracker Red staining-based assay; assay type: functional, cell-based; conditions: Homo sapiens
Procedure, shortened: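 HUVEC were grown in chamber slides to 80% confluence and treated with compound at 100 μmol/L plus H2O2. At 10 days after H2O2, cells were stained 15 min with 100 nM MitoTracker Red CMXRos in prewarmed medium. Nuclei were counterstained with DAPI and cells imaged by fluorescence microscopy.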

[7] = biological target: T1, NAD-dependent protein deacetylase sirtuin-1 (Homo sapiens); assay: Activation of SIRT1 (unknown origin) by fluorescence assay
Procedure, shortened: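 HUVEC exposed to compounds at 100 μmol/L were assayed for SIRT1 activity with a fluorescent SIRT1 activity kit, following the manufacturer's protocol. NAD+ was the positive control. Comparison was against vehicle control, n = 3.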

[8] = biological target: T1, NAD-dependent protein deacetylase sirtuin-1 (Homo sapiens); assay: Induction of SIRT1-mediated TFAM expression in H2O2-induced HUVEC pretreated for 1 day followed by compound washout and H2O2-treatment measured after 10 days by RT-PCR analysis; assay type: cell-based; procedure, shortened: as §1
HUVEC [9] = assay: Inhibition of H2O2-induced HUVEC senescence pretreated for 1 day followed by compound washout and H2O2-treatment measured after 10 days by SA-beta galactosidase staining-based assay; assay type: functional, cell-based; conditions: Homo sapiens; procedure, shortened: as §3
HUVEC [10] = assay: Effect on PAI-1 expression in H2O2-induced HUVEC pretreated for 1 day followed by compound washout and H2O2-treatment measured after 10 days by immunoblotting analysis; assay type: functional, cell-based; conditions: Homo sapiens; procedure, shortened: as §2

Oc1ccc(/C=C/c2cc(O)cc(O)c2)cc1
active: Activity [1] | Activity (HUVEC [2]) | Activity (HUVEC [3]) | Activity (HUVEC [4]) | inhibition (HUVEC [5]) | Activity (HUVEC [6]) | Activity [7] | Activity [8] | inhibition (HUVEC [9]) | Activity (HUVEC [10])
